In brackets after ≈: the same amount, converted by molar mass. Activity calls are given as the source filed them. The calls are words filed in the database; no cut-off is given here.

In assay [1] the test system is Francisella novicida. The assay is described as follows: Antibacterial activity against Francisella novicida infected in mouse RAW264.7 cells at 64 ug/ml after 24 hrs by broth microdilution method. The class given is functional, cell-based. Conditions: Francisella tularensis subsp. novicida. A digest of the protocol: (§1)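 F. novicida U112 grown overnight on chocolate agar, suspended in PBS and diluted to 5 × 10⁵ CFU/ml in TSB with 0.025% iron(III) pyrophosphate and 0.1% cysteine HCl. CLSI broth microdilution in triplicate, 1 to 64 μg/ml, 37°C for 24 h. MIC was the lowest concentration with no visible growth.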
On the technique in general: Dilution methods test growth across graded concentrations, often in twofold steps.

Assay [2] has as its system Francisella tularensis. As to the kind of experiment: Antibacterial activity against Francisella tularensis LVS infected in mouse RAW264.7 cells at 64 ug/ml after 48 hrs by broth microdilution method. It counts as functional, cell-based.
Assay [3] is described as follows: Selectivity index, ratio of IC50 for mouse RAW264.7 cells to MIC for Francisella novicida. It counts as functional.
Assay [4] has as its system Francisella novicida. As to the kind of experiment: Antibacterial activity against Francisella novicida infected in mouse RAW264.7 cells after 24 hrs by broth microdilution method. It counts as functional, Francisella tularensis subsp. novicida. Conditions: Francisella tularensis. A digest of the protocol:
as §1

In assay [5] the test system is Francisella tularensis. As to the kind of experiment: Antibacterial activity against Francisella tularensis LVS infected in mouse RAW264.7 cells after 48 hrs by broth microdilution method. The class given is functional.
The next assay has as its system RAW264.7. The assay is described as follows: Cytotoxicity against mouse RAW264.7 cells after 8 hrs by MTT assay. It counts as cell-based. Conditions: RAW264.7, 8 h. A digest of the protocol: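 RAW 264.7 cells at 2.5 × 10⁴/well, at least 6 wells per group, left overnight. Treated in 5% FBS DMEM with agents in DMSO (0.1% final) for 8 h. Then 0.5 mg/ml MTT for 1 h at 37°C, dye dissolved in DMSO, A570 read. Viability taken as % of vehicle control; IC50 from the dose-response.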
For orientation: Tetrazolium dyes change colour on reduction, which living cells bring about.

The subject of assay [6] is Francisella novicida. As to the kind of experiment: Antibacterial activity against Francisella novicida infected in mouse RAW264.7 cells at 64 ug/ml after 24 hrs by broth microdilution method in presence of 10% human serum albumin. Conditions: Francisella tularensis subsp. novicida. The class given is functional, cell-based.
Assay [7] relates to Francisella tularensis. The assay is described as follows: Antibacterial activity against Francisella tularensis SchuS4 infected in human THP1 cells at 4 ug/ml after 24 hrs by broth microdilution method. The class given is functional, cell-based. Conditions: THP-1.
Assay [8] deals with Francisella novicida. The assay is described as follows: Antibacterial activity against Francisella novicida infected in mouse RAW264.7 cells at 64 ug/ml after 24 hrs by broth microdilution method in presence of 80% fetal bovine serum. The class given is functional, cell-based. Conditions: Francisella tularensis subsp. novicida. A digest of the protocol:
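Broth contained 0, 10, 50 or 80% human AB serum (not albumin) or FBS to probe protein binding. NE means no effect at 64 μg/ml.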

Another assay deals with Escherichia coli. As to the kind of experiment: Antibacterial activity against Escherichia coli ATCC 25922 infected in mouse RAW264.7 cells at 64 ug/ml after 24 to 48 hrs by broth microdilution method. The class given is functional, organism-based.
Assay [9] relates to Francisella novicida. The assay is described as follows: Antibacterial activity against Francisella novicida infected in mouse RAW264.7 cells at 64 ug/ml after 24 hrs by broth microdilution method in presence of 50% human serum albumin. The class given is functional, cell-based. Conditions: Francisella tularensis subsp. novicida.
Assay [10] concerns Francisella tularensis. The assay is described as follows: Antibacterial activity against Francisella tularensis SchuS4 infected in mouse RAW264.7 cells after 24 hrs by broth microdilution method. Conditions: SchuS4, 24 h. The class given is functional.
Another assay has as its system Salmonella typhimurium. As to the kind of experiment: Antibacterial activity against Salmonella enterica serovar Typhimurium ATCC 14028 infected in mouse RAW264.7 cells at 64 ug/ml after 24 to 48 hrs by broth microdilution method. It counts as functional, organism-based. Conditions: Salmonella enterica subsp. enterica serovar Typhimurium.
Assay [11] has as its system Francisella novicida. The assay is described as follows: Antibacterial activity against Francisella novicida infected in mouse RAW264.7 cells at 64 ug/ml after 24 hrs by broth microdilution method in presence of 80% human serum albumin. The class given is functional, cell-based. Conditions: Francisella tularensis subsp. novicida.
The test system of assay [12] is Francisella tularensis. As to the kind of experiment: Antibacterial activity against Francisella tularensis SchuS4 infected in mouse RAW264.7 cells at 64 ug/ml after 24 hrs by broth microdilution method. The class given is functional, cell-based.

Turning to `Cc1ccc(-c2ccc(-c3cc(C(F)(F)F)nn3-c3ccc(S(C)(=O)=O)cc3)cc2)cc1`, the result with Francisella novicida [1] and with Francisella tularensis [2] was inactive.
As for `NS(=O)(=O)c1ccc(-n2nc(C(F)(F)F)cc2-c2ccc(-c3ccc(Cl)cc3)cc2)cc1`, the Ratio in [3] stood at 1.2. The MIC against Francisella novicida [4] and with Francisella tularensis [5] was 4 µg/mL (≈ 8.37 µM) in each case. In addition, the IC50 with RAW264.7 was 4.8 µg/mL (≈ 10 µM).
Take `CCCCc1ccc(-c2ccc(-c3cc(C(F)(F)F)nn3-c3ccc(C(N)=O)cc3)cc2)cc1`: the result with Francisella novicida [1] and in the assay with Francisella tularensis [2] was inactive.
In the case of `Nc1ccc(-n2nc(C(F)(F)F)cc2-c2cccc3ccccc23)cc1`, the values for the MIC with Francisella novicida [4] and against Francisella tularensis [5] were 16 µg/mL (≈ 45.3 µM) and 8 µg/mL (≈ 22.6 µM), respectively.
In the case of `Nc1ccc(-n2nc(C(F)(F)F)cc2-c2ccc(-c3cc(Cl)c(Cl)cc3Cl)cc2)cc1`, the result in the assay with Francisella novicida [1] was inactive. 4 µg/mL (≈ 8.29 µM) was the least that counted as inhibitory against Francisella tularensis [5] (MIC).
As for `Cc1cc(C)cc(-c2ccc(-c3cc(C(F)(F)F)nn3-c3ccc(C(N)=O)cc3)cc2)c1`, the result with Francisella novicida [1] and in the assay with Francisella tularensis [2] was inactive.
Take `CS(=O)(=O)c1ccc(-n2nc(C(F)(F)F)cc2-c2ccc(F)cc2)cc1`: the result with Francisella novicida [1] and with Francisella tularensis [2] was inactive.
For the molecule `COc1ccc2cc(-c3cc(C(F)(F)F)nn3-c3ccc(N)cc3)ccc2c1`, the minimum inhibitory concentration (MIC) against Francisella novicida [4] and against Francisella tularensis [5] was 16 µg/mL (≈ 41.7 µM) throughout.
Turning to `CCCCc1ccc(-c2cc(C(F)(F)F)nn2-c2ccc(C(N)=O)cc2)cc1`, the values for the MIC in the assay with Francisella novicida [4] and against Francisella tularensis [5] were 16 µg/mL (≈ 41.3 µM) and 8 µg/mL (≈ 20.7 µM), respectively.
With `Cc1ccc(-c2cc(C(F)(F)F)nn2-c2ccc(S(N)(=O)=O)cc2)cc1` [CELECOXIB], the outcome with Francisella novicida [6], with Francisella tularensis [7], in the assay on Francisella novicida [8], with Escherichia coli, with Francisella novicida [9] and in the assay on Salmonella typhimurium was inactive. Moreover, the outcome in the assay on Francisella novicida [11] was inactive. Also, the Ratio in [3] worked out at 0.5. Besides, the MIC with Francisella novicida [4] came out at 32 µg/mL (≈ 83.9 µM); in the assay with Francisella tularensis [5], 16 µg/mL (≈ 42 µM); against Francisella tularensis [10], 16 µg/mL (≈ 42 µM). Moreover, the half-inhibitory concentration (IC50) in the assay with RAW264.7 stood at 17 µg/mL (≈ 44.6 µM).
`FC(F)(F)c1cc(-c2ccc3ccc4ccccc4c3c2)n(-c2ccccc2)n1`: the outcome with Francisella novicida [1] and with Francisella tularensis [2] was inactive.
As to `NC(=O)c1ccc(-n2nc(C(F)(F)F)cc2-c2c3ccccc3cc3ccccc23)cc1`, the minimal inhibitory concentration (MIC) in the assay on Francisella novicida [4] and in the assay on Francisella tularensis [5] was 16 µg/mL (≈ 37.1 µM) in each case.
In the case of `NC(=O)c1ccc(-n2nc(C(F)(F)F)cc2-c2ccc(-c3ccc(C(F)(F)F)cc3)cc2)cc1`, the outcome with Francisella novicida [1] and in the assay on Francisella tularensis [2] was inactive.
`Nc1ccc(-n2nc(C(F)(F)F)cc2-c2ccc(-c3ccc(Br)cc3)cc2)cc1`: the Ratio in assay [3] came to 11.5. For the same molecule, the outcome in the assay with Francisella tularensis [12] was Active. The MIC with Francisella novicida [4] and against Francisella tularensis [5] was 4 µg/mL (≈ 8.73 µM) in each case. In the assay on RAW264.7, this molecule yielded an IC50 of 46 µg/mL (≈ 100 µM).
Regarding `CC(C)(C)c1ccc(-c2ccc(-c3cc(C(F)(F)F)nn3-c3ccc(C(N)=O)cc3)cc2)cc1`, the outcome in the assay with Francisella novicida [1] and in the assay on Francisella tularensis [2] was inactive.
As to `NC(=O)c1ccc(-n2nc(C(F)(F)F)cc2-c2ccc(-c3ccc(Cl)cc3)cc2)cc1`, the Ratio in assay [3] amounted to 2.3. Moreover, the MIC against Francisella novicida [4] amounted to 4 µg/mL (≈ 9.05 µM); in the assay with Francisella tularensis [5], 2 µg/mL (≈ 4.53 µM). This molecule also yielded a half-maximal inhibitory concentration (IC50) with RAW264.7 of 9 µg/mL (≈ 20.4 µM).
In the case of `NC(=O)c1ccc(-n2nc(C(F)(F)F)cc2-c2ccc(-c3ccccc3)cc2)cc1`, the minimum inhibitory concentration (MIC) in the assay on Francisella novicida [4] amounted to 16 µg/mL (≈ 39.3 µM); with Francisella tularensis [5], 8 µg/mL (≈ 19.6 µM).
In the case of `NS(=O)(=O)c1ccc(-n2nc(C(F)(F)F)cc2-c2ccc(-c3cc(Cl)c(Cl)cc3Cl)cc2)cc1`, in [3], the Ratio was 1.2. In addition, the minimal inhibitory concentration (MIC) was 2 µg/mL (≈ 3.66 µM) in the assay with Francisella novicida [4] and 1 µg/mL (≈ 1.83 µM) against Francisella tularensis [5]. Moreover, the IC50 in the assay on RAW264.7 is 2.4 µg/mL (≈ 4.39 µM).
Take `NC(=O)c1ccc(-n2nc(C(F)(F)F)cc2-c2ccc(-c3cc(Cl)cc(Cl)c3)cc2)cc1`: the MIC was found to be 16 µg/mL (≈ 33.6 µM) against Francisella novicida [4] and 4 µg/mL (≈ 8.4 µM) against Francisella tularensis [5].
For `Cc1ccc(-c2ccc(-c3cc(C(F)(F)F)nn3-c3ccc(C(N)=O)cc3)cc2)cc1`, in that order: 8 µg/mL (≈ 19 µM) and 8 µg/mL (≈ 19 µM).
Turning to `CS(=O)(=O)c1ccc(C2=C(c3ccccc3)C(=O)OC2)cc1` [ROFECOXIB], the result in the assay on Francisella novicida [1], with Francisella tularensis [12], in the assay on Escherichia coli, with Francisella tularensis [2] and with Salmonella typhimurium was inactive.
Consider `NS(=O)(=O)c1ccc(-n2nc(C(F)(F)F)cc2-c2cccc3ccccc23)cc1`, for which the results for the minimum inhibitory concentration (MIC) with Francisella novicida [4] and in the assay with Francisella tularensis [5] were 16 µg/mL (≈ 38.3 µM) and 8 µg/mL (≈ 19.2 µM), respectively.
`Nc1ccc(-n2nc(C(F)(F)F)cc2-c2ccc(-c3ccccc3)cc2)cc1`: in [3], the Ratio worked out at 3.8. Besides, the minimal inhibitory concentration (MIC) against Francisella novicida [4] and with Francisella tularensis [5] was 4 µg/mL (≈ 10.5 µM) in each case. In addition, the IC50 in the assay with RAW264.7 stood at 15 µg/mL (≈ 39.5 µM).

Broadly, the MIC is the lowest concentration found to suppress growth. Broadly, the IC50 is the concentration that gives 50% inhibition. Read a low IC50 as higher potency.

Source of the values: ChEMBL document CHEMBL1649498, “Pharmacological exploitation of an off-target antibacterial effect of the cyclooxygenase-2 inhibitor celecoxib against Francisella tularensis” (Antimicrob Agents Chemother, 2009).
